# Assay results published in ChEMBL document CHEMBL4732158, “Bicyclic Ligand-Biased Agonists of S1P: Exploring Side Chain Modifications to Modulate the PK, PD, and Safety Profiles” (J Med Chem, 2021).
# pEC50, pIC50: −log10 of the molar value.
# Assays:
# [1] = molecular target: T1, Sphingosine 1-phosphate receptor 4 (Homo sapiens, UniProt O95977); assay: Agonist activity at recombinant human S1P4 expressed in CHO cell membranes assessed as stimulation of [35S]-GTPgammaS binding measured after 45 mins by liquid scintillation counting method; assay type: functional, Membrane
# T1 sequence (O95977 whole entry): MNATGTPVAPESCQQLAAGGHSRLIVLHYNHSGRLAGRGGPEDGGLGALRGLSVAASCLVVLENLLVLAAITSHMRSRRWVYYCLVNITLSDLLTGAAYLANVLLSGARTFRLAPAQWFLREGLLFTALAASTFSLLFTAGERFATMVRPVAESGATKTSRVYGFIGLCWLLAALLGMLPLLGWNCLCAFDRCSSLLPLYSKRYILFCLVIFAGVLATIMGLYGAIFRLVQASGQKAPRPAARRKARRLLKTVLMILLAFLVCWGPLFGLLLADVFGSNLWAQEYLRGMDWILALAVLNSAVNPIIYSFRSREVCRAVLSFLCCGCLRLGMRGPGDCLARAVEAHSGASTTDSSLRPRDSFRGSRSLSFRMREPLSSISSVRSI
# [2] = Antimigratory activity against human T cells assessed as inhibition of S1P-induced T cell migration preincubated for 10 mins followed by addition of S1P measured after 120 mins by calcein-AM dye based fluorescence analysis; assay type: functional
# [3] = molecular target: Sphingosine 1-phosphate receptor 3 (Homo sapiens, UniProt Q99500); assay: Agonist activity at recombinant human S1P3 expressed in CHO cell membranes assessed as stimulation of [35S]-GTPgammaS binding measured after 45 mins by liquid scintillation counting method; assay type: functional, Membrane
# Sequence of Sphingosine 1-phosphate receptor 3 (Q99500 whole entry): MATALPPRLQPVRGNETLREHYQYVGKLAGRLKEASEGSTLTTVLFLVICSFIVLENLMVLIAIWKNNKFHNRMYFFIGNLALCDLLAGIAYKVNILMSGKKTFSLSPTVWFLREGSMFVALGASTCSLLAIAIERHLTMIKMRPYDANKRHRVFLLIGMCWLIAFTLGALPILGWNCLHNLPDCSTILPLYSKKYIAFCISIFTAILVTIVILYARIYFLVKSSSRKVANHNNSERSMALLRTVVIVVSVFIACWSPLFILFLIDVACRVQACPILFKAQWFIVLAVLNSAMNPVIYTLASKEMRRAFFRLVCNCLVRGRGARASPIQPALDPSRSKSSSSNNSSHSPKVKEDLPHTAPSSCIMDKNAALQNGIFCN
# [4] = molecular target: T2, Sphingosine 1-phosphate receptor 1 (Homo sapiens, UniProt P21453); assay: Agonist activity at human recombinant S1P1 expressed in CHO cells assessed as stimulation of ERK phosphorylation incubated for 7 mins by microplate reader analysis; assay type: cell-based
# T2 sequence (P21453 whole entry): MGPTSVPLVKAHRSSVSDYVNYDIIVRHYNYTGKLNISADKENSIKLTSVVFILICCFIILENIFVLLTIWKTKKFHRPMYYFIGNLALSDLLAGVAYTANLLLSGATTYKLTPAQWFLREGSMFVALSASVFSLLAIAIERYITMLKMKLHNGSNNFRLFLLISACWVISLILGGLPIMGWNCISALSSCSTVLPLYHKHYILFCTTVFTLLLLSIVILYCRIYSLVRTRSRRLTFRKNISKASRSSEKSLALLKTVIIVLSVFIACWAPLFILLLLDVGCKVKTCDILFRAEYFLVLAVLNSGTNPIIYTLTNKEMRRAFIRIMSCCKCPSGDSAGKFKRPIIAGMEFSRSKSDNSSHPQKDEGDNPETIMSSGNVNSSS
# [5] = molecular target: T2, Sphingosine 1-phosphate receptor 1; assay: Agonist activity at recombinant human S1P1 expressed in CHO cell membranes assessed as stimulation of [35S]-GTPgammaS binding measured after 45 mins by liquid scintillation counting method; assay type: functional, Cell membrane
# [6] = molecular target: T2, Sphingosine 1-phosphate receptor 1; assay: Displacement of [33P]-SIP from human recombinant S1P1 expressed in CHO cell membranes measured after 45 mins by TopCount scintillation counting method; parameters: species or system Cell membrane
# [7] = molecular target: T2, Sphingosine 1-phosphate receptor 1; assay: Agonist activity at human recombinant C-terminal GFP-fused S1P1 expressed in CHO cells assessed as induction of receptor internalization incubated for 50 mins by fluorescence based confocal laser scanning microscopic analysis; assay type: cell-based
# Rattus norvegicus = assay: Reduction in circulating lymphocytes count in Lewis rat at 5 mg/kg, po measured at 4 hrs by hematology analyzer based analysis; assay type: functional; parameters: scale not given: the % may be the effect or the level left
# How it was run: (§1)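 Lewis rats (n = 2−4) dosed orally; whole-blood lymphocyte counts taken 4 h and 24 h after dosing and reduction expressed versus vehicle-treated rats. Significance by ANOVA with Dunnett's test (p < 0.05 vs vehicle). Blood levels of parent and phosphate metabolite measured at the same time points in this PK/PD screen.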
# [8] = Drug concentration in Lewis rat blood assessed as concentration of parent compound at 5 mg/kg, po measured at 4 hrs by LC-MS/MS analysis; assay type: ADME, organism-based; details: read-out: Ct
# How it was run: (§2)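 Lewis rats (n = 2−4) dosed orally at 0.5, 1, 2 or 5 mg/kg; blood parent and phosphate metabolite concentrations and lymphocyte counts taken 4 and 24 h post-dose; phosphate-to-parent ratio from 24 h levels; significance versus vehicle by ANOVA with Dunnett's test.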
# [9] = Ratio of drug metabolism in Lewis rat blood assessed as phosphate ester metabolite to parent drug at 5 mg/kg, po measured at 24 hrs by LC-MS/MS analysis; assay type: ADME, organism-based; details: in vivo; how it was run: as §2
# [10] = Drug concentration in Lewis rat blood assessed as concentration of parent compound at 5 mg/kg, po measured at 24 hrs by LC-MS/MS analysis; assay type: ADME, organism-based; details: Lewis, blood, read-out: Ct; how it was run: as §2
# [11] = Reduction in circulating lymphocytes count in Lewis rat at 5 mg/kg, po measured at 24 hrs by hematology analyzer based analysis; assay type: ADME, organism-based; parameters: scale not given: the % may be the effect or the level left; details: in vivo; how it was run: as §1
# [12] = Pulmonary toxicity in Lewis rat assessed as fold elevation of BAL protein content at 5 mg/kg, po by chemistry analyzer based analysis relative to control; assay type: organism-based; details: in vivo
# How it was run: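 Lewis rats dosed orally; bronchoalveolar lavage protein measured at study end, expressed as fold over vehicle control.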
SMILES,pIC50 [2],pEC50 [3],pEC50 [4],pEC50 [5],pIC50 [6],pEC50 [7],also measured
CCCCCCCCc1ccc(CCC(N)(CO)COP(=O)(O)O)cc1 (centres undefined),8.92,,,,,,pEC50 [1]: 8.80
CCCCCC[C@@H]1CCc2cc([C@H]3CC[C@](N)(COP(=O)(O)O)C3)ccc2C1,8.60,,,,,,
COCCCCC[C@@H]1CCc2cc([C@H]3CC[C@](N)(COP(=O)(O)O)C3)ccc2C1,,< 6.00,8.57,8.68,10.80,8.31,
CCCC[S+]([O-])C[C@@H]1CCc2cc([C@H]3CC[C@](N)(CO)C3)ccc2C1 (some centres undefined),,,,,,,Activity (Rattus norvegicus): 0%; concentration at 4 h [8]: 109 nM; Ratio [9]: 2.3; concentration at 24 h [10]: 10 nM; Activity [11]: 75%; fold change (FC) [12]: 1.5
CCOCCC[C@H]1CCc2cc([C@H]3CC[C@](N)(COP(=O)(O)O)C3)ccc2C1,,< 6.00,8.28,8.68,10.40,9.40,
